The target in test [1] is T1, 5-hydroxytryptamine receptor 3A (Cavia porcellus) (UniProt O70212).
T1 sequence (whole entry): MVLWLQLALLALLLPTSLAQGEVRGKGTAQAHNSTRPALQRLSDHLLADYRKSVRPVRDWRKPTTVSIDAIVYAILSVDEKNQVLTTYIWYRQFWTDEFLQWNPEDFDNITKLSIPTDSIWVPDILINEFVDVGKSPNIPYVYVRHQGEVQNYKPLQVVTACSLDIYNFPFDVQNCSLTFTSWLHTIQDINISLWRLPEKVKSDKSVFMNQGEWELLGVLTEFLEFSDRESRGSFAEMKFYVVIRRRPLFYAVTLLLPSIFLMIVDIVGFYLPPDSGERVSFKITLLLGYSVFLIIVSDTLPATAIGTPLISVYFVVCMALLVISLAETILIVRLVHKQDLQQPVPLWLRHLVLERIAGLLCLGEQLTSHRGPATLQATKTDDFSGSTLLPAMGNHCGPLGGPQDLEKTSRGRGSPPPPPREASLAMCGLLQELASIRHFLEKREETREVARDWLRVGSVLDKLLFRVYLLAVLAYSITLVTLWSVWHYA
Nature of the test: Agonist activity at 5HT3 receptor in spontaneously beating guinea pig right atrium assessed as positive chronotropic potency at 100 uM. The class given is functional, tissue-based. To be noted: Cardiac atrium. In a few lines:
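Guinea pig left and right atria were hung in a 15 mL bath of PSS (pH 7.4, 95% O2-5% CO2, 35 °C) with ketanserin 1 µM. The right atrium beat spontaneously; the left was paced at 1 Hz. Cumulative doses (0.1-100 µM; DMSO ≤0.3%) were added after 45-60 min stabilization. Rate or isometric force was recorded. EC50 came from Probit analysis, n≥4. Intrinsic activity was taken relative to 5-HT.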

For another test, the system named is Rattus norvegicus. Put plainly: Agonist activity at 5HT3 receptor in urethane-anesthetized Sprague-Dawley rat assessed as induction of bradycardia at 50 ug/kg, iv measured after 5 to 30 mins post-treatment by von Bezold-Jarisch reflex test relative to 40 ug/kg, iv 1-phenylbiguanide. Format: functional.

Active and inactive are the calls of the source. No cut-off for these calls is given here.

Turning to `N/C(CN1CCN(c2nc3cc(F)ccc3n3cccc23)CC1)=N\O`, the pD2 result in test [1] was “inactive”. In the test with Rattus norvegicus, the Activity worked out at 60%.

The record behind these values is ChEMBL document CHEMBL1136924 (J Med Chem, 2009).
